EC50, Activity and fold change (FC) data for 29 compounds are collected here from ChEMBL document CHEMBL4346656, “Synthesis of urea analogues bearing N-alkyl-N'-(thiophen-2-yl) scaffold and evaluation of their innate immune response to toll-like receptors” (Eur J Med Chem, 2019).

Structures are written as SMILES. Active and inactive are the calls of the source. The calls are words filed in the database; no cut-off is given here.

What all share (format): cell-based
The target of series [1] is T1, Toll-like receptor 2 (Homo sapiens, UniProt O60603). Description: Agonist activity at human TLR2 expressed in HEK-Blue cells assessed as activation of SEAP incubated for 24 hrs by quanti-blue SEAP assay. In outline:
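TLR2 agonism in HEK-Blue hTLR2 cells, 4 × 10⁴/well, pre-cultured 24 h in DMEM/10% FBS at 37 °C, then treated 24 h with compound in fresh DMEM (tested up to 200 μM). Supernatant SEAP was read with QUANTI-Blue at 37 °C for 0.5–1 h, A620. EC50 came from at least three independent repeats.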

Series [2] concerns the target T1, Toll-like receptor 2. Description: Agonist activity at human TLR2 expressed in HEK-Blue cells assessed as NF-kappaB activation at 10 uM incubated for 24 hrs in presence of NF-kappaB inhibitor, triptolide by quanti-blue SEAP assay. The method, boiled down: (§1)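 HEK-Blue hTLR2 cells (human TLR2 plus NF-κB-driven SEAP reporter in HEK293) were seeded at 4 × 10⁴/well and pre-grown 24 h at 37 °C. They were then exposed 24 h to compound in DMEM, with or without triptolide. SEAP in the supernatant was read with QUANTI-Blue (1:1, 37 °C, 0.5–1 h) at A620. Mean ± SD of three independent experiments.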

Series [3] has as its target T1, Toll-like receptor 2. Description: Agonist activity at human TLR2 expressed in HEK-Blue cells assessed as increase in TLR2 expression at 0.1 uM incubated for 24 hrs by Western blot analysis relative to control. In outline: (§2)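 Western blot: HEK-Blue hTLR2 cells, 1.5 × 10⁶/well, were grown 24 h, then treated in serum-free DMEM with compound (0–50 μM) for 24 h. Cells were lysed in RIPA/PMSF, equal lysate loaded, SDS-PAGE, nitrocellulose. Membranes were blocked with 5% milk, probed overnight at 4 °C with rabbit anti-TLR2 (1:2000), then HRP secondary, with GAPDH as loading control. Three independent experiments.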
For orientation: In western blotting, separated proteins are transferred to a membrane and probed.

For series [4], the target named is Toll-like receptor 3 (Homo sapiens) (UniProt O15455). Description: Agonist activity at human TLR3 expressed in HEK-Blue cells assessed as activation of SEAP up to 100 uM incubated for 24 hrs by quanti-blue SEAP assay. The method, boiled down: (§3)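 HEK-Blue hTLR3 or hTLR4 cells were seeded at 4 × 10⁴/well and pre-grown 24 h, then incubated 24 h with compound at 0–100 μM. […] SEAP in the supernatant was read by QUANTI-Blue at OD620.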
Sequence of Toll-like receptor 3 (Homo sapiens) (O15455 whole entry): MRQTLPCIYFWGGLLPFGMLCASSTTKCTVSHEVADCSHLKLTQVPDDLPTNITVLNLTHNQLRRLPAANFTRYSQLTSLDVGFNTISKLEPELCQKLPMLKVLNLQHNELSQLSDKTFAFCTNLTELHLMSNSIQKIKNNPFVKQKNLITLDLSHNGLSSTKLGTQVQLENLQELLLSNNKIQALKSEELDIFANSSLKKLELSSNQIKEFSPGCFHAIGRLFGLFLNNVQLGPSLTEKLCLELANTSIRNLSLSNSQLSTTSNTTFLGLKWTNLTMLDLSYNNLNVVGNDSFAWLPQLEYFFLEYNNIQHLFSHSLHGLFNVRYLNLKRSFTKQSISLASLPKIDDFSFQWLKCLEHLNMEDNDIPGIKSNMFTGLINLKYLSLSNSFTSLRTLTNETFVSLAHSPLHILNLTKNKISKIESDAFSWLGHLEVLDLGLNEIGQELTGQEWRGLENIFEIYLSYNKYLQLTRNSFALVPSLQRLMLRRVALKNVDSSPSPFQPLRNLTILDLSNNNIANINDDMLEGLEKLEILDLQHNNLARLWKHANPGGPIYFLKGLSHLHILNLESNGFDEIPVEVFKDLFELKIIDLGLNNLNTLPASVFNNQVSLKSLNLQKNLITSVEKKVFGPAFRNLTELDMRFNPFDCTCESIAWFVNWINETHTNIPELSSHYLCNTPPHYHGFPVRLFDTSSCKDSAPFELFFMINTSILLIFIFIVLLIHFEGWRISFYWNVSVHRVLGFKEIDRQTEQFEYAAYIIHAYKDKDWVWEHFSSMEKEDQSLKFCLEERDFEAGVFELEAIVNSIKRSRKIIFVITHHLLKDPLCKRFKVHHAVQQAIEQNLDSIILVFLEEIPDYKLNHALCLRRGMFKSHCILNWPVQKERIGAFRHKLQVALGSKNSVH

Series [5] is described as follows: Cytotoxicity against human HEK-Blue cells transfected with hTLR2 assessed as cell viability upto 100 uM incubated for 24 hrs by CCK8 assay. In outline: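 HEK-Blue hTLR2 cells, 4 × 10⁴/well, were pre-cultured 24 h in DMEM/10% FBS at 37 °C, then exposed to compound for 24 h at 37 °C. Half the medium was removed, CCK-8 added, and incubation run 1–4 h at 37 °C before reading A450. Mean ± SD of three independent experiments.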
For orientation: Formazan colour is commonly taken as a measure of viable cells.

Series [6] deals with T2, Toll-like receptor 1/2 (Homo sapiens) (UniProt O60603+Q15399). Put plainly: Agonist activity at human TLR1/2 expressed in HEK-Blue cells assessed as activation of SEAP at 0.5 uM incubated for 24 hrs by quanti-blue SEAP assay in presence of Anti-hTLR1-IgG. In outline: (§4)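 HEK-Blue hTLR2 cells (endogenous TLR1 and TLR6) were seeded at 4 × 10⁴/well in DMEM with 10% FBS and grown 24 h at 37 °C. The medium was then replaced with DMEM holding 0.5 μM compound plus anti-hTLR1-IgG, anti-hTLR2-IgA or anti-hTLR6 antibody (0–10 μg/mL) for 24 h. Supernatant was mixed 1:1 with QUANTI-Blue for 0.5–1 h at 37 °C and A620 read.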

Series [7] has as its target T1, Toll-like receptor 2. Put plainly: Agonist activity at human TLR2 expressed in HEK-Blue cells assessed as NF-kappaB activation at 10 uM incubated for 24 hrs by quanti-blue SEAP assay. The method, boiled down:
as §1

Series [8] deals with T1, Toll-like receptor 2. Description: Agonist activity at human TLR2 in PMA differentiated THP-1 cells assessed as TNF-alpha production incubated for 4 hrs by ELISA. In outline:
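THP-1 cells (2.5 × 10⁵/mL) were differentiated with 100 nM PMA in RPMI/10% FBS for 24 h at 37 °C, 5% CO₂. They were washed, rested 24 h in fresh medium, then treated 4 h with compound in serum-free RPMI. Supernatant TNF-α was measured by sandwich ELISA against recombinant standards, duplicate samples. Mean ± SD, three independent experiments.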
In general terms: In an ELISA, binding on a coated surface is turned into a signal by an enzyme label.

For the next series, the target named is TLR2/TLR6 (Homo sapiens) (UniProt O60603+Q9Y2C9). Put plainly: Agonist activity at human TLR2/6 expressed in HEK-Blue cells assessed as activation of SEAP at 0.5 uM incubated for 24 hrs by quanti-blue SEAP assay in presence of Anti-hTLR6-IgG. In outline: as §4
Series [9] has as its target T2, Toll-like receptor 1/2 (Homo sapiens). Description: Agonist activity at human TLR1/2 expressed in HEK-Blue cells assessed as activation of SEAP at 0.5 uM incubated for 24 hrs by quanti-blue SEAP assay in presence of Anti-hTLR2-IgA. The method, boiled down: as §4
In series [10] the target is T1, Toll-like receptor 2. Put plainly: Agonist activity at human TLR2 expressed in HEK-Blue cells assessed as increase in TLR2 expression at 10 uM incubated for 24 hrs by Western blot analysis relative to control. In outline:
as §2

The target in series [11] is Toll-like receptor 4 (Homo sapiens) (UniProt O00206). Description: Agonist activity at human TLR4 expressed in HEK-Blue cells assessed as activation of SEAP at 10 ug/ml incubated for 24 hrs by quanti-blue SEAP assay.
Sequence of Toll-like receptor 4 (Homo sapiens) (O00206 whole entry): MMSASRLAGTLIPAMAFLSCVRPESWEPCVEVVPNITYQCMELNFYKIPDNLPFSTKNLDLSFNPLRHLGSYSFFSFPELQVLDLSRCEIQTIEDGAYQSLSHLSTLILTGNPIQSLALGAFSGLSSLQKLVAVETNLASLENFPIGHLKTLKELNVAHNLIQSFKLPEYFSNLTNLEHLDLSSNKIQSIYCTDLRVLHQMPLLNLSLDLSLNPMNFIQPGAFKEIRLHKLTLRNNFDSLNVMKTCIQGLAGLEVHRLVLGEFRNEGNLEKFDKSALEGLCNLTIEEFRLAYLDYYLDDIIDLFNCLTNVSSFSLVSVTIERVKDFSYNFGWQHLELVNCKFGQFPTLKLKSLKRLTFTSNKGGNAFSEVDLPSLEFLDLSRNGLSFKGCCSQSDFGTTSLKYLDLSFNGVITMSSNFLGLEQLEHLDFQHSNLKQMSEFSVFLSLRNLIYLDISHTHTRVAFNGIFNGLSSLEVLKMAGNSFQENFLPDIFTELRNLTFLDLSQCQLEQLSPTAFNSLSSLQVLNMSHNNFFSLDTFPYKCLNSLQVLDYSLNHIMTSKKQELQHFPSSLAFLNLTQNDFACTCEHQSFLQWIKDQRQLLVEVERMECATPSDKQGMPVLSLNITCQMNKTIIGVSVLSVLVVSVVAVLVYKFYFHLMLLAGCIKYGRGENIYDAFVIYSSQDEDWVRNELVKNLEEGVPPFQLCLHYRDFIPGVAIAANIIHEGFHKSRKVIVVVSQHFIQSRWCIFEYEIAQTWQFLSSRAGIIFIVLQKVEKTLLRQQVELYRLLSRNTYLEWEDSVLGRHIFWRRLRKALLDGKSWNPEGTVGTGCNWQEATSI
Series [12] has the same target. Description: Agonist activity at human TLR4 expressed in HEK-Blue cells assessed as activation of SEAP up to 100 uM incubated for 24 hrs by quanti-blue SEAP assay. The method, boiled down:
as §3

T1 sequence (O60603 whole entry): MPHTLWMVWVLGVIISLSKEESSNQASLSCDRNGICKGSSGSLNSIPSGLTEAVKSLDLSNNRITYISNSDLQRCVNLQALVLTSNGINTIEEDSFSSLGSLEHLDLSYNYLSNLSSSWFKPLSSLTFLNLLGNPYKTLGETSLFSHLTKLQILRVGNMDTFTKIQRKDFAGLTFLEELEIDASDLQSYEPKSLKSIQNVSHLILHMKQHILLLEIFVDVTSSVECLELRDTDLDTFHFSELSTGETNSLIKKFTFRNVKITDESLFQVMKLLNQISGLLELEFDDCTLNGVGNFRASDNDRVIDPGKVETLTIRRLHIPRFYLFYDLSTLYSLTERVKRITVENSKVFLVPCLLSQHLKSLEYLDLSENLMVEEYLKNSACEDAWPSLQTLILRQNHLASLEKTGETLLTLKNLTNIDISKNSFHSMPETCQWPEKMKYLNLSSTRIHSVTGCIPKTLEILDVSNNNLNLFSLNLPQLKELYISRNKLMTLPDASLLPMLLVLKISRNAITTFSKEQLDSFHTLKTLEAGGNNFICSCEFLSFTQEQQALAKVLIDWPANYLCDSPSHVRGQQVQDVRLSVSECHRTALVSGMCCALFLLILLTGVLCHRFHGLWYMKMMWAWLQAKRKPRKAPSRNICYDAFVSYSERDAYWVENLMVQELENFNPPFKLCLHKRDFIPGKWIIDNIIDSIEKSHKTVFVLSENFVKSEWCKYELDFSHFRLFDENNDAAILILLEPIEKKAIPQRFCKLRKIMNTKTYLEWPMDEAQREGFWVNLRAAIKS

In the case of `CCOC(=O)c1c(NC(=S)N2CCN(C)CC2)sc2c1CCC2`, at Toll-like receptor 2 [1] (read-out: EC50), the EC50 (usually the midpoint of the concentration-response curve) was 3.46 µM. Still for that read-out and setting: for `CC(C)OC(=O)c1c(NC(=S)N2CCN(C)CC2)sc2c1CCC2` the value was 16.4 µM. In the case of `CCOC(=O)c1c(NC(=S)N2CCN(C(C)=O)CC2)sc2c1CCC2`, on Toll-like receptor 2 [1], the EC50 entry is “Not Active”.

With `CCN1CCN(C(=O)Nc2sc3c(c2C(=O)OC(C)C)CCC3)CC1`, the EC50 entry on Toll-like receptor 2 [1] is listed as “Not Active”. Consider `CCCOC(=O)c1c(NC(=O)N2CCN(C)CC2)sc2c1CCCC2`, for which the EC50 at Toll-like receptor 2 [1] (read-out: EC50) was 6.63 µM. Turning to `CCOC(=O)c1c(NC(=O)N2CCN(C(C)=O)CC2)sc2c1CCC2`, the concentration giving a half-maximal response (EC50) entry on Toll-like receptor 2 [1] is listed as “Not Active”. The same measure, in the same setting: the same measure for `CC(C)OC(=O)c1c(NC(=S)N2CCN(C)CC2)sc2c1CCCCC2`: “Not Active”. Still for that read-out and setting: for `CCCCCC1CCc2c(sc(NC(=O)N3CCN(C)CC3)c2C(=O)OC)C1` (stereo unspecified) the value was “Not Active”. On to `COC(=O)c1c(NC(=O)N2CCN(C)CC2)sc2c1CCCCC2`, for which the EC50 on Toll-like receptor 2 [1] (read-out: EC50) is 1.33 µM. For the compound `CC(C)OC(=O)c1c(NC(=S)N2CCN(C)CC2)sc2c1CCCC2`, the EC50 on Toll-like receptor 2 [1] (read-out: EC50) was found to be 45.2 µM. Turning to `CCCOC(=O)c1c(NC(=O)N2CCN(C)CC2)sc2c1CCC2`, on Toll-like receptor 2 [1] (read-out: EC50), the EC50 amounted to 14.2 µM. For the compound `CCOC(=O)c1c(NC(=S)N2CCN(c3ccccc3)CC2)sc2c1CCC2`, on Toll-like receptor 2 [1], the EC50 result is reported as “Not Active”.

As to `CCOC(=O)c1c(NC(=S)N2CCN(C)CC2)sc2c1CCCC2`, on Toll-like receptor 2 [1] (read-out: EC50), the EC50 turned out to be 6.43 µM.

For `CC(C)OC(=O)c1c(NC(=S)N2CCNCC2)sc2c1CCC2`, the EC50 result at Toll-like receptor 2 [1] was “Not Active”. For the compound `CC(C)OC(=O)c1c(NC(=S)N2CCN(c3ccccc3)CC2)sc2c1CCC2`, at Toll-like receptor 2 [1], the EC50 entry is “Not Active”. Consider `CC(=O)N1CCN(C(=S)Nc2sc3c(c2C(=O)OC(C)C)CCC3)CC1`, for which the EC50 entry at Toll-like receptor 2 [1] was “Not Active”. With `CC(C)OC(=O)c1c(NC(=O)N2CCN(c3ccccc3)CC2)sc2c1CCC2`, on Toll-like receptor 2 [1], the EC50 entry is given as “Not Active”. Turning to `CCOC(=O)c1c(NC(=O)N2CCN(C)CC2)sc2c1CCCC2`, the EC50 at Toll-like receptor 2 [1] (read-out: EC50) is 0.35 µM. For the compound `COC(=O)c1c(NC(=O)N2CCN(C)CC2)sc2c1CCCC2`, the result (on Toll-like receptor 2 [2]; in series [4]; in series [6]; in [9]; in series [11]; in series [12]) was inactive. Besides, the values for the fold change (FC) on Toll-like receptor 2 [3] and at Toll-like receptor 2 [10] were over 5 and 8, respectively. The Activity entry in series [5] was “Non-Toxic”; at Toll-like receptor 2 [8] it was “Dose-dependent effect”. For the same compound, on Toll-like receptor 2 [1] (read-out: EC50), the EC50 is 0.16 µM. In addition, the result at Toll-like receptor 2 [7] and at TLR2/TLR6 (Homo sapiens) was Active. Regarding `CN1CCN(C(=O)Nc2sc3c(c2C(=O)O)CCC3)CC1`, at Toll-like receptor 2 [1], the EC50 entry is on record as “Not Active”.

Regarding `CCOC(=O)c1c(NC(=O)N2CCCCC2)sc2c1CCC2`, the EC50 entry at Toll-like receptor 2 [1] is on record as “Not Active”. Consider `CCOC(=O)c1c(NC(=O)N2CCOCC2)sc2c1CCC2`, for which the EC50 result on Toll-like receptor 2 [1] is “Not Active”. Turning to `COC(=O)c1c(NC(=O)N2CCN(C)CC2)sc2c1CCC2`, the EC50 on Toll-like receptor 2 [1] (read-out: EC50) amounted to 0.45 µM. On the same count and under the same terms, the same measure for `CCOC(=O)c1c(NC(=O)N2CCN(C)CC2)sc2c1CCC2`: 0.56 µM; for `COC(=O)c1c(NC(=O)N2CCN(C)CC2)sc2c1CCC(C)C2` (stereo unspecified): 11.8 µM.

Take `CCOC(=O)c1c(NC(=O)N2CCN(CCO)CC2)sc2c1CCC2`: the EC50 entry at Toll-like receptor 2 [1] is “Not Active”.

In the case of `CCCOC(=O)c1c(NC(=S)N2CCN(C)CC2)sc2c1CCCC2`, the EC50 entry on Toll-like receptor 2 [1] was “Not Active”.

Turning to `CC(C)OC(=O)c1c(NC(=O)N2CCN(C)CC2)sc2c1CCC2`, the EC50 at Toll-like receptor 2 [1] (read-out: EC50) is 4.59 µM.

As for `CCOC(=O)c1c(NC(=O)N2CCN(CC)CC2)sc2c1CCC2`, the EC50 at Toll-like receptor 2 [1] (read-out: EC50) came out at 8.55 µM.
